The RNAGym collection of RNA variant scans (doi:10.1126/science.aae0568)
Variants at the floor of the assay were thinned out.

B1: tRNA (parent)
chain: GUUCCGUUGGCGUAAUGGUAACGCGUCUCCCUCCUAAGGAGAAGACUGCGGGUUCGAGUCCCGUACGGAACG

Variants of: B1
Experiment: yeast fitness relative to wild type (ratio to wild type); higher = fitter; tRNA-Arg(CCU), competitive growth, 37 C, YPD
Method in brief: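 Changes in genotype frequencies gave Darwinian fitness relative to wild type. Frequencies were read by 100-nucleotide paired-end sequencing of gene amplicons before and after pooled Saccharomyces cerevisiae strains, carrying tRNA-Arg(CCU) gene variants at the native locus, were competed in YPD at 37°C for 24 hours in six replicates. A genotype was kept only with ≥ 100 starting reads, and estimates < 0.5 were set to 0.5.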

Compared with C5U U26A A65G, C5U U26A C60G A70G is lower in yeast fitness: 0.739 for the first, no more than 0.5 for the second.

G6A A21G A43U A70G and G6A A21C U47A A70G cannot be ordered by yeast fitness: no more than 0.5 for the first, no more than 0.5 for the second.

G6A A14U C33G and G6A A14G A15G A20C U64A G67A cannot be ordered by yeast fitness: no more than 0.5 for the first, no more than 0.5 for the second.

Going from C5U G51A A65C to G6A A14G G18A A42C, the yeast fitness rises from no more than 0.5 to 0.618.

Compared with G6A A20C C49G G50C, G6A A20C is higher in yeast fitness: no more than 0.5 for the first, 0.714 for the second.

First: G6A A20U
Second: C5U G52C
The yeast fitness of the first is higher: 0.851 for the first, 0.622 for the second.

C5U G51C U53C and C5U U13C U19A A21U C24A U54C cannot be ordered by yeast fitness: no more than 0.5 for the first, no more than 0.5 for the second.

G6A A14U C30U A69U and C5U U26G C49G cannot be ordered by yeast fitness: no more than 0.5 for the first, no more than 0.5 for the second.

First: C5U G56A U59G
Second: G6A A14C A42U C62A C66U
The yeast fitness of the first is higher: 0.516 for the first, no more than 0.5 for the second.

C5U U28C C29G C49U and C5U U32C C49U A57C cannot be ordered by yeast fitness: no more than 0.5 for the first, no more than 0.5 for the second.

First: C5U U13A A57U
Second: G6A A20G A36G C49G C61A
The yeast fitness of the first is higher: 0.573 for the first, no more than 0.5 for the second.

First: C5U U7A U28A
Second: C5U U16A A42U
The yeast fitness of the first is lower: 0.573 for the first, 0.666 for the second.

C5U U8A C46A and G6A A15C C60A C62U cannot be ordered by yeast fitness: no more than 0.5 for the first, no more than 0.5 for the second.

First: C5U U8C A43U
Second: C5U U7C G10A C34A G63A
The yeast fitness of the first is higher: 0.703 for the first, no more than 0.5 for the second.

First: G6A A21C
Second: G6A A20U U53A G58A
The yeast fitness of the first is higher: 0.84 for the first, 0.538 for the second.

Going from C5U U28A G41A to C5U U8C A20G C30A C61U, the yeast fitness rises from 0.534 to 0.544.

First: G6A A20C A70G
Second: G6A A14U G23A C29G C46A C55G G68A A70C
The yeast fitness of the first is higher: 0.718 for the first, no more than 0.5 for the second.

C5U U13A C29G C31A C61U and G6A A14G C22G cannot be ordered by yeast fitness: no more than 0.5 for the first, no more than 0.5 for the second.

Going from C5U U28A G41A C66U to G6A A15U, the yeast fitness rises from 0.542 to 0.628.

Compared with G6A A15C, G6A A15G is higher in yeast fitness: 0.601 for the first, 0.712 for the second.

Compared with C5U G56C A65G, C5U U16A C46A is higher in yeast fitness: 0.536 for the first, 1.07 for the second.

G6A A20U C27A and C5U U16A G23A C49U cannot be ordered by yeast fitness: no more than 0.5 for the first, no more than 0.5 for the second.

First: C5U U13C U26A
Second: C5U U35C A45U C61G
The yeast fitness of the first is higher: 0.722 for the first, no more than 0.5 for the second.

First: C5U G56C A57U
Second: C5U U8C C11G A15U A36U G38A C61U A70U
The yeast fitness of the first is lower: no more than 0.5 for the first, 0.564 for the second.

First: G6A A14U C66U
Second: C5U G44C U47C
The yeast fitness of the first is lower: no more than 0.5 for the first, 0.807 for the second.

C5U U19A A40C C49G C55G A69U and G6A A20U U26G C62U cannot be ordered by yeast fitness: no more than 0.5 for the first, no more than 0.5 for the second.

C5U U13G C27U C29A A36U A40C G52C and C5U U8A A57U cannot be ordered by yeast fitness: no more than 0.5 for the first, no more than 0.5 for the second.

C5U U19G G23A and G6A A21G A37C A57C cannot be ordered by yeast fitness: no more than 0.5 for the first, no more than 0.5 for the second.

First: C5U U28G A45C C66U
Second: C5U G68A
The yeast fitness of the first is lower: 0.599 for the first, 0.969 for the second.

Compared with C5U G68U, C5U G68C is lower in yeast fitness: 0.88 for the first, 0.842 for the second.

Going from C5U U7A G39C C49U to C5U U28A, the yeast fitness rises from no more than 0.5 to 0.864.

Going from C5U U28C to C5U U28G, the yeast fitness falls from 0.976 to 0.71.

Compared with C5U U32C A37C C60U G67A, C5U U47C A57U G67C is lower in yeast fitness: 0.572 for the first, no more than 0.5 for the second.

Going from G6A A15C C22G C33U U59G C62G to C5U U28G C49A, the yeast fitness falls from 0.634 to no more than 0.5.

Compared with C5U U32C A45C, G6A A15G C30A G67A is lower in yeast fitness: 0.733 for the first, no more than 0.5 for the second.

First: C5U U26A A65U G68U
Second: C5U G51C A57C
The yeast fitness of the first is higher: 0.548 for the first, no more than 0.5 for the second.

Compared with G6A A20C A45U C46U A57C, C5U U26A A69C is higher in yeast fitness: 0.501 for the first, 0.78 for the second.

Compared with G6A A15G C29U, G6A A15G C29A is lower in yeast fitness: 0.607 for the first, no more than 0.5 for the second.

Going from C5U U13C A20C A36G G52C to C5U U13G G44A A57U, the yeast fitness rises from no more than 0.5 to 0.642.

G6A A21C C34U C49U C55G C62U and C5U G51C U53C A69G cannot be ordered by yeast fitness: no more than 0.5 for the first, no more than 0.5 for the second.

Compared with C5U U35C A45C, C5U U19G A21U C29G C61G is lower in yeast fitness: 0.743 for the first, no more than 0.5 for the second.

First: C5U U35A
Second: C5U U35G
The yeast fitness of the first is higher: 0.615 for the first, 0.592 for the second.

First: C5U U8C G17C C31A G68A
Second: G6A A14G
The yeast fitness of the first is lower: no more than 0.5 for the first, 0.844 for the second.

Going from C5U U13G C22A C29U C31A U59A C62U to C5U U8A G18C, the yeast fitness rises from no more than 0.5 to 0.577.

Compared with C5U U26C A70U, C5U U16G C34U A40G A43G C62A A69C is lower in yeast fitness: 0.723 for the first, 0.565 for the second.

First: G6A A14G A36G A45U
Second: C5U U19G A21U C29G
The yeast fitness of the first is higher: 0.574 for the first, no more than 0.5 for the second.

G6A A14C A37U A57C G67U and C5U U7A A36U cannot be ordered by yeast fitness: no more than 0.5 for the first, no more than 0.5 for the second.

First: C5U U16G C24U
Second: C5U U13C U19A A21U C24A U54C U59C C66G
The yeast fitness of the first is higher: 0.776 for the first, no more than 0.5 for the second.

G6A A20U C29G C49G G63C and C5U G67A A69U cannot be ordered by yeast fitness: no more than 0.5 for the first, no more than 0.5 for the second.

G6A A20U C62G C66G and G6A A15C A20U G68A cannot be ordered by yeast fitness: no more than 0.5 for the first, no more than 0.5 for the second.

Compared with C5U G52A A65G, C5U G52A A65U is lower in yeast fitness: 0.598 for the first, no more than 0.5 for the second.

Compared with C5U U8A A69C, C5U G67A is higher in yeast fitness: no more than 0.5 for the first, 0.923 for the second.

Compared with C5U G67U, C5U G67C is higher in yeast fitness: 0.735 for the first, 0.913 for the second.

First: C5U U16G A65C
Second: C5U U13G C33A A37C G52C
The yeast fitness of the first is higher: 0.612 for the first, no more than 0.5 for the second.

First: C5U G44C U54C
Second: C5U U7C C30G A42C G52A C55U C66U
The yeast fitness of the first is higher: 0.637 for the first, no more than 0.5 for the second.

Going from G6A A14C C24U to C5U U7G G25C G39A C66U, the yeast fitness falls from 0.597 to no more than 0.5.

Going from C5U U8C A43U C66U to C5U G44C G63C, the yeast fitness rises from no more than 0.5 to 0.686.

Going from G6A A20C C27U to C5U U47G, the yeast fitness falls from 0.663 to 0.615.

C5U U16C C24U A42C A57U and C5U U13C G39C A45G cannot be ordered by yeast fitness: no more than 0.5 for the first, no more than 0.5 for the second.

First: C5U U35C A43U A70G
Second: G6A A20G C31G C46U
The yeast fitness of the first is lower: no more than 0.5 for the first, 0.58 for the second.

C5U U16C A40G A43G G67C and C5U U8C A14C cannot be ordered by yeast fitness: no more than 0.5 for the first, no more than 0.5 for the second.

First: C5U U7C C30G A42C
Second: C5U G41A G56C C62G G68C
The yeast fitness of the first is higher: 0.565 for the first, no more than 0.5 for the second.

First: C5U U8A U59G
Second: C5U U28G A45C
The yeast fitness of the first is lower: no more than 0.5 for the first, 0.592 for the second.

Compared with C5U U26A C33G C46U C55G C66A, G6A A14G G17C is lower in yeast fitness: 0.539 for the first, no more than 0.5 for the second.

C5U U7G A45G A70C and C5U U28A C34U C61U cannot be ordered by yeast fitness: no more than 0.5 for the first, no more than 0.5 for the second.

Going from G6A A14C A40U A43G G48A to C5U U13A C27G, the yeast fitness falls from 0.607 to 0.557.

C5U U7A C30A G56C C66G and G6A A20G C29A A70U cannot be ordered by yeast fitness: no more than 0.5 for the first, no more than 0.5 for the second.

Compared with G6A A15U G23A C33A U54A, G6A A20C C66U is higher in yeast fitness: no more than 0.5 for the first, 0.889 for the second.

C5U U13C C30U A40G C55A G63C A65C and C5U G51A A57U cannot be ordered by yeast fitness: no more than 0.5 for the first, no more than 0.5 for the second.

C5U U13C C24G U26C A36C C55G A57U C62U and G6A A20U A21G C61U cannot be ordered by yeast fitness: no more than 0.5 for the first, no more than 0.5 for the second.

First: C5U U53A
Second: C5U U53C
The yeast fitness of the first is lower: 0.604 for the first, 0.747 for the second.

First: C5U U7G C34G G44A U59G G68U
Second: C5U U7G C30A
The yeast fitness of the first is lower: no more than 0.5 for the first, 0.93 for the second.

First: C5U U19G
Second: C5U U19A
The yeast fitness of the first is higher: 1 for the first, 0.906 for the second.

C5U U13A A43G A45G C62G and G6A A15G C46A A69U cannot be ordered by yeast fitness: no more than 0.5 for the first, no more than 0.5 for the second.

Compared with G6A A21C U47A G58A A65C, G6A A20G C46U is higher in yeast fitness: no more than 0.5 for the first, 0.723 for the second.

G6A A15C C29U and C5U G56A G68C A69U cannot be ordered by yeast fitness: no more than 0.5 for the first, no more than 0.5 for the second.

Compared with C5U G63C, C5U G63A is higher in yeast fitness: 0.664 for the first, 0.828 for the second.

C5U U28G A42C and G6A A15G C30U A69U cannot be ordered by yeast fitness: no more than 0.5 for the first, no more than 0.5 for the second.

Going from C5U U13G to C5U U35C A36U G38A C46A U54C, the yeast fitness falls from 1.02 to 0.556.

First: C5U U7C A15U A40U U59A A65U G68A
Second: C5U U26A U54C
The yeast fitness of the first is lower: 0.542 for the first, 0.644 for the second.

G6A A21C U28A and C5U U7G A57U cannot be ordered by yeast fitness: no more than 0.5 for the first, no more than 0.5 for the second.

First: G6A A15C C33G A36C
Second: G6A A15C A20U C61G
The yeast fitness of the first is lower: no more than 0.5 for the first, 0.565 for the second.

First: G6A A20C C61U
Second: G6A A20C C61A
The yeast fitness of the first is higher: 0.663 for the first, no more than 0.5 for the second.

In the case of G6A A15C G23U, the yeast fitness is reported as no more than 0.5.
